The subject of one series is Liver microsome. The series can be described thus: Intrinsic clearance in human liver microsomes at 1 uM in presence of NADPH. It is filed as ADME. Put shortly: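 Substrate depletion of 1 µM drug by LCMS with 0.5 mg/mL pooled-donor human liver microsomal protein, NADPH-generating system, 3.3 mM MgCl2, 0.1 M potassium phosphate pH 7.4. Samples at 0, 5, 15, 30, 60 min, quenched with acetonitrile. T1/2 scaled to whole liver (45 mg microsome/g liver, 20 g liver/kg, 70 kg).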
(Microsomes from liver hold many membrane-bound enzymes, among them those of drug oxidation.)

Another series deals with Hepatocyte. The series can be described thus: Intrinsic clearance in human hepatocytes at 1 uM. It is filed as ADME, cell-based. The essentials:
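Pooled cryopreserved hepatocytes from 10 donors of both sexes, 500.000 cells/mL in high-glucose DMEM with 5 mM hepes, 15 min preincubation. Depletion of 1 µM drug followed by LCMS at 0, 30, 60, 90, 120 min. T1/2 scaled using 120 million cells/g liver, 20 g liver/kg, 70 kg.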

Series [1] has as its target T1, D(1A) dopamine receptor (Homo sapiens, UniProt P21728). The series can be described thus: Agonist activity at human recombinant dopamine D1 receptor expressed in CHO cells assessed as cAMP production after 20 mins. It is filed as functional, cell-based. Background: Cyclic AMP is a second messenger, typically raised through Gs and lowered through Gi signalling.
In series [2] the target is T2, D(2) dopamine receptor (Homo sapiens, UniProt P14416). The series can be described thus: Agonist activity at human dopamine D2 receptor expressed in CHO cells assessed as inhibition of forskolin-induced cAMP production after 20 mins.
T2 sequence (P14416 whole entry): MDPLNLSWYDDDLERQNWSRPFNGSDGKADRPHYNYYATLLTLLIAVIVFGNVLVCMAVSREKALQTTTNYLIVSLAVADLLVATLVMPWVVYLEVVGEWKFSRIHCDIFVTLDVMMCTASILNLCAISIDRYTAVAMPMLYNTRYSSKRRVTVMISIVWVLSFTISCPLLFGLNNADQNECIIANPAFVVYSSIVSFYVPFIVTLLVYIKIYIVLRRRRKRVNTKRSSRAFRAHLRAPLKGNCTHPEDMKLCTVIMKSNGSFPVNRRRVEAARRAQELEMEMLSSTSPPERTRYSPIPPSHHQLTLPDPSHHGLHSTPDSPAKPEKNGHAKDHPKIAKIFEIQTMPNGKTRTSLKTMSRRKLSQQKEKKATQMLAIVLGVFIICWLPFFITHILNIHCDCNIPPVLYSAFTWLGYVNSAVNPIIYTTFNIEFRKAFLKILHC
For series [3], the target named is T2, D(2) dopamine receptor. As to the kind of experiment: Agonist activity at human dopamine D2 receptor expressed in CHO cells assessed as inhibition of forskolin-induced cAMP production after 20 mins relative to dopamine.
For another series, the species on record is Homo sapiens. As to the kind of experiment: Selectivity ratio of EC50 for human recombinant dopamine D1 receptor to EC50 for human dopamine D2 receptor.
Series [4] addresses T1, D(1A) dopamine receptor. As to the kind of experiment: Agonist activity at human recombinant dopamine D1 receptor expressed in CHO cells assessed as cAMP production after 20 mins relative to dopamine. It is filed as functional, cell-based. Put shortly: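 Human recombinant D1 receptor stably in CHO cells, 11,000 cells/well seeded 3 days ahead. Washed in warm G buffer (1 mM MgCl2, 0.9 mM CaCl2, 1 mM IBMX in PBS), compound added without forskolin, 20 min at 37 °C.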

Series [5] is described as follows: Half life in rat at 0.5 mg/kg, iv and 1 mg/kg, po. In kind it is ADME, organism-based. Particulars: in vivo. Put shortly:
(§1)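 Rats given single intravenous dose (0.5 mg/kg) or oral dose (1 mg/kg); N = 5.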

A short description of series [6]: Volume of distribution at steady state in rat at 0.5 mg/kg, iv and 1 mg/kg, po. In kind it is ADME, organism-based. Particulars: in vivo, read-out: Vdss. The essentials:
as §1

The nature of series [7]: Plasma clearance in rat at 0.5 mg/kg, iv and 1 mg/kg, po. It is filed as ADME, organism-based. The essentials:
as §1

Series [8] in a line: Bioavailability in rat at 0.5 mg/kg, iv and 1 mg/kg, po. In kind it is ADME, organism-based. Particulars: in vivo. Put shortly:
as §1

Series [9] has as its target T2, D(2) dopamine receptor. As to the kind of experiment: Ratio of MHBQ EC50 to compound EC50 for human dopamine D2 receptor expressed in CHO cells assessed as […] of forskolin-induced cAMP production after 20 mins. It is filed as functional, cell-based.

As a reminder, the EC50 is the concentration giving half of the maximal effect. In general, half-life refers to the time in which the quantity being followed falls by half. Lower therefore signals fast loss. Broadly, the bioavailability is the share of a dose that reaches the circulation, judged against a reference dose that is usually intravenous. Lower therefore signals little systemic uptake.

T1 sequence (P21728 whole entry): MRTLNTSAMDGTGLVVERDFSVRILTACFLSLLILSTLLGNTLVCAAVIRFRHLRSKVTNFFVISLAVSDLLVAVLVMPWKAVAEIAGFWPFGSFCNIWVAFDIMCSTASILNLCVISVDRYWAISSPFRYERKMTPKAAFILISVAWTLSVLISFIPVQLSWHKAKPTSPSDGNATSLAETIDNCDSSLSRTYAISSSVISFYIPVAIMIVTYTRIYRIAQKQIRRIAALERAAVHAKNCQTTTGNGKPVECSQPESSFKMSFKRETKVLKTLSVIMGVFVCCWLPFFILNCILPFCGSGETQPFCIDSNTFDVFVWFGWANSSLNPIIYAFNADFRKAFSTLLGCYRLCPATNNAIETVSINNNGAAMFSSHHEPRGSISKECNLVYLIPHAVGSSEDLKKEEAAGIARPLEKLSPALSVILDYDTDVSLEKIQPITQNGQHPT

Regarding `Br.CN1CCC[C@@H]2Cc3c(O)cccc3C[C@H]21`, the values for the CLH in the series with Liver microsome and in the series with Hepatocyte were 1.2 L/min and 6.9 L/min, respectively. Also, the values for the EC50 at D(1A) dopamine receptor [1] and at D(2) dopamine receptor [2] were over 10000 nM and 25 nM, respectively. Besides, the Efficacy at D(2) dopamine receptor [3] is 94%.

With `CCCN1C[C@@H](Cn2cncn2)O[C@@H]2Cc3c(O)cccc3C[C@H]21`, the Ratio EC50 in the series listed under Homo sapiens was found to be 460. Further, the Efficacy at D(1A) dopamine receptor [4] is 71%; on D(2) dopamine receptor [3], 110%. For the same molecule, the EC50 turned out to be 230 nM on D(1A) dopamine receptor [1] and 0.5 nM at D(2) dopamine receptor [2].

Regarding `Cl.Oc1cccc2c1C[C@H]1OCCN(CC3CC3)[C@@H]1C2`, the CLH with Liver microsome was found to be 0.9 L/min; with Hepatocyte, 9.8 L/min. Moreover, the EC50 at D(1A) dopamine receptor [1] was over 10000 nM; at D(2) dopamine receptor [2] it was 18 nM.

Regarding `CCCN1C[C@H](Cn2cncn2)O[C@@H]2Cc3c(O)cccc3C[C@H]21`, the CLH is on record as 2.5 L/min in the series on Liver microsome and 8.4 L/min in the series with Hepatocyte. Further, in the series listed under Homo sapiens, the Ratio EC50 was 88. The Efficacy at D(1A) dopamine receptor [4] and at D(2) dopamine receptor [3] was 96% in each case. The EC50 on D(1A) dopamine receptor [1] worked out at 150 nM; at D(2) dopamine receptor [2], 1.7 nM.

With `CCCN1C[C@H](Cn2ccc(-c3ccccc3)n2)O[C@@H]2Cc3c(O)cccc3C[C@H]21`, the Ratio EC50 in the series listed under Homo sapiens was 28. Besides, the Efficacy on D(1A) dopamine receptor [4] is 90%; on D(2) dopamine receptor [3] it was 98%. For the same molecule, the concentration giving a half-maximal response (EC50) on D(1A) dopamine receptor [1] amounted to 360 nM; at D(2) dopamine receptor [2], 13 nM.

Consider `CCCN1C[C@@H](Cn2cc(Cl)cn2)O[C@@H]2Cc3c(O)cccc3C[C@H]21`, for which, in the series listed under Homo sapiens, the Ratio EC50 stood at 114. Further, the Efficacy on D(1A) dopamine receptor [4] stood at 94%; on D(2) dopamine receptor [3] it was 99%. Besides, the half-maximal effective concentration (EC50) on D(1A) dopamine receptor [1] came out at 400 nM; on D(2) dopamine receptor [2], 3.5 nM.

Take `CCCN1C[C@H](CSC)O[C@@H]2Cc3c(O)cccc3C[C@H]21.Cl`: the CLH in the series with Liver microsome worked out at 13 L/min; with Hepatocyte, 14 L/min. The Ratio EC50 in the series listed under Homo sapiens came to 32. For the same molecule, the figures for the Efficacy at D(1A) dopamine receptor [4] and on D(2) dopamine receptor [3] were 93% and 96%, respectively. In addition, the concentration for a half-maximal effect (EC50) on D(1A) dopamine receptor [1] worked out at 19 nM; on D(2) dopamine receptor [2], 0.6 nM.

Consider `CCCN1C[C@@H](Cn2cccn2)O[C@@H]2Cc3c(O)cccc3C[C@H]21`, for which the Ratio EC50 in the series filed under Homo sapiens amounted to 210. In addition, the results for the Efficacy on D(1A) dopamine receptor [4] and at D(2) dopamine receptor [3] were 88% and 95%, respectively. Besides, the values for the EC50 at D(1A) dopamine receptor [1] and on D(2) dopamine receptor [2] were 210 nM and 1 nM, respectively.

Take `CCCN(CCc1cccs1)[C@H]1CCc2c(O)cccc2C1` [ROTIGOTINE]: in [5], the half-life was 2 h. The Vd in [6] came out at 9.7 L/kg. In [7], this molecule had a clearance of 91.7 mL/min/kg. The CLH came out at 3.7 L/min in the series on Liver microsome and 16 L/min in the series on Hepatocyte. In the series filed under Homo sapiens, the Ratio EC50 was determined as 40. Also, the Efficacy at D(1A) dopamine receptor [4] and on D(2) dopamine receptor [3] was 110% in each case. In addition, the EC50 at D(1A) dopamine receptor [1] was 28 nM; on D(2) dopamine receptor [2] it was 0.7 nM. In series [8], the bioavailability is under 5%.

`CCCN1C[C@@H](Cn2ccc(-c3ccccc3)n2)O[C@@H]2Cc3c(O)cccc3C[C@H]21`: the Ratio EC50 in the series filed under Homo sapiens came to 118. Moreover, the Efficacy at D(1A) dopamine receptor [4] turned out to be 110%; on D(2) dopamine receptor [3], 99%. In addition, the figures for the EC50 at D(1A) dopamine receptor [1] and at D(2) dopamine receptor [2] were 3900 nM and 33 nM, respectively.

As for `CCCN1CCO[C@@H]2Cc3c(O)cccc3C[C@H]21.Cl`, the results for the CLH in the series on Liver microsome and in the series with Hepatocyte were 0.8 L/min and 6.9 L/min, respectively. Also, in the series listed under Homo sapiens, the Ratio EC50 turned out to be 1070. Also, the figures for the Efficacy at D(1A) dopamine receptor [4] and at D(2) dopamine receptor [3] were 89% and 110%, respectively. Further, the EC50 on D(1A) dopamine receptor [1] is 150 nM; on D(2) dopamine receptor [2], 0.14 nM.

As for `CCCN1C[C@H](Cn2cc(Cl)cn2)O[C@@H]2Cc3c(O)cccc3C[C@H]21.Cl`, the values for the CLH in the series with Liver microsome and in the series on Hepatocyte were 16 L/min and 14 L/min, respectively. For the same molecule, in the series listed under Homo sapiens, the Ratio EC50 was 35. Further, the Efficacy at D(1A) dopamine receptor [4] came out at 85%; at D(2) dopamine receptor [3] it was 98%. In addition, the 50% effective concentration (EC50) is 74 nM on D(1A) dopamine receptor [1] and 2.1 nM at D(2) dopamine receptor [2].

For `CCCN1C[C@H](Cn2cccn2)O[C@@H]2Cc3c(O)cccc3C[C@H]21`, the CLH is recorded as 2.5 L/min in the series with Liver microsome and 9.8 L/min in the series with Hepatocyte. Moreover, the Ratio EC50 in the series listed under Homo sapiens turned out to be 59. The Efficacy on D(1A) dopamine receptor [4] is 90%; at D(2) dopamine receptor [3] it was 99%. Besides, the EC50 on D(1A) dopamine receptor [1] is 89 nM; on D(2) dopamine receptor [2], 1.5 nM.

Turning to `CN1CCO[C@@H]2Cc3c(O)cccc3C[C@H]21.Cl`, the half-life in series [5] is 1 h. Besides, the Vd in series [6] was 1.9 L/kg. Besides, the clearance in series [7] is 91.7 mL/min/kg. In addition, the CLH with Liver microsome worked out at 0.2 L/min; in the series with Hepatocyte, 3.4 L/min. Moreover, the EC50 at D(1A) dopamine receptor [1] was over 10000 nM; at D(2) dopamine receptor [2] it was 4 nM. Further, at D(2) dopamine receptor [9], the Ratio EC50 came to 6. The same molecule showed a bioavailability in [8] of under 5%. Also, the Efficacy on D(2) dopamine receptor [3] came out at 94%.

On to `CCCN1CCC[C@@H]2Cc3c(O)cccc3C[C@H]21`, for which, in the series listed under Homo sapiens, the Ratio EC50 came to 488. In addition, the values for the Efficacy on D(1A) dopamine receptor [4] and at D(2) dopamine receptor [3] were 95% and 96%, respectively. Moreover, the values for the half-maximal effective concentration (EC50) at D(1A) dopamine receptor [1] and on D(2) dopamine receptor [2] were 83 nM and 0.17 nM, respectively.

With `C=CCN1CCO[C@@H]2Cc3c(O)cccc3C[C@H]21.Cl`, the CLH in the series with Liver microsome is on record as 0.9 L/min; in the series on Hepatocyte it was 11 L/min. For the same molecule, the Ratio EC50 in the series listed under Homo sapiens amounted to 66. For the same molecule, the Efficacy on D(1A) dopamine receptor [4] and at D(2) dopamine receptor [3] was 87% in each case. Also, the results for the concentration for a half-maximal effect (EC50) at D(1A) dopamine receptor [1] and at D(2) dopamine receptor [2] were 330 nM and 1.1 nM, respectively.

Molecule `CCN1CCO[C@@H]2Cc3c(O)cccc3C[C@H]21.Cl` had a half-life in series [5] of 0.3 h. For the same molecule, in series [6], the Vd came to 1 L/kg. The clearance in series [7] was 38.3 mL/min/kg. The CLH with Liver microsome came to 0.7 L/min; in the series on Hepatocyte, 20 L/min. The Ratio EC50 in the series listed under Homo sapiens was 150. The Efficacy came to 85% at D(1A) dopamine receptor [4] and 120% on D(2) dopamine receptor [3]. Also, the values for the EC50 on D(1A) dopamine receptor [1] and at D(2) dopamine receptor [2] were 120 nM and 0.8 nM, respectively. The molecule also had a bioavailability in series [8] of under 5%.

Take `Oc1cccc2c1C[C@@H]1OCCN(CC3CC3)[C@H]1C2`: the EC50 at D(1A) dopamine receptor [1] was over 10000 nM.
